Data as given in ChEMBL document CHEMBL4725426, “Targeted Detection of Cyclooxygenase-1 in Ovarian Cancer” (ACS Med Chem Lett, 2020).
Calls of active or inactive are those of the source. The rule behind the calls is not given here.

Columns and labels:
[1] = molecular target: T1, Prostaglandin G/H synthase 1 (Ovis aries, UniProt P05979); experiment: Inhibition of ovine COX-1 assessed as [14C] arachidonic acid remaining using [14C] arachidonic acid as substrate preincubated for 20 mins followed by substrate addition measured after 30 sec by thin layer chromatography assay
T1 sequence (P05979 whole entry): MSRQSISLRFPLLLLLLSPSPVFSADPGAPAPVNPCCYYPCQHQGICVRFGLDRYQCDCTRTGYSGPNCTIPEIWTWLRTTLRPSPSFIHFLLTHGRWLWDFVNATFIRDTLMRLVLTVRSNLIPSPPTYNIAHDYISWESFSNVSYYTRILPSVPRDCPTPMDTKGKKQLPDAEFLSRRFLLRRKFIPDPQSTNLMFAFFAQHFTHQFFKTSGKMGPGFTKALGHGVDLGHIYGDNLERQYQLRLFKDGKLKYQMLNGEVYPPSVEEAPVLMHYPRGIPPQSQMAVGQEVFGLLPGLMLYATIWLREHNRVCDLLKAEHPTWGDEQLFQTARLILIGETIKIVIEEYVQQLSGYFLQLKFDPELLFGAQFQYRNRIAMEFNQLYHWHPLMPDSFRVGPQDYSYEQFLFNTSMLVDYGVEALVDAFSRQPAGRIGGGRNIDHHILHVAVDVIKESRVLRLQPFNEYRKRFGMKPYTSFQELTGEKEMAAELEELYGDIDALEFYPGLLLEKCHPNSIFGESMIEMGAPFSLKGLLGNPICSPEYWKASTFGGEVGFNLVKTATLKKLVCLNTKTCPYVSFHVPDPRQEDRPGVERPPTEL
Outline: (§1)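 Purified ovine COX-1 or murine COX-2 preincubated 20 min with vehicle or compound at various concentrations. [1-¹⁴C]arachidonic acid was then added and the reaction run a further 30 s. Conversion read by thin layer chromatography. IC50 derived.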

[2] = molecular target: T2, Prostaglandin G/H synthase 2 (Mus musculus, UniProt Q05769); experiment: Inhibition of murine COX-2 assessed as [14C] arachidonic acid remaining using [14C] arachidonic acid as substrate preincubated for 20 mins followed by substrate addition measured after 30 sec by thin layer chromatography assay; outline: as §1
T2 sequence (Q05769 whole entry): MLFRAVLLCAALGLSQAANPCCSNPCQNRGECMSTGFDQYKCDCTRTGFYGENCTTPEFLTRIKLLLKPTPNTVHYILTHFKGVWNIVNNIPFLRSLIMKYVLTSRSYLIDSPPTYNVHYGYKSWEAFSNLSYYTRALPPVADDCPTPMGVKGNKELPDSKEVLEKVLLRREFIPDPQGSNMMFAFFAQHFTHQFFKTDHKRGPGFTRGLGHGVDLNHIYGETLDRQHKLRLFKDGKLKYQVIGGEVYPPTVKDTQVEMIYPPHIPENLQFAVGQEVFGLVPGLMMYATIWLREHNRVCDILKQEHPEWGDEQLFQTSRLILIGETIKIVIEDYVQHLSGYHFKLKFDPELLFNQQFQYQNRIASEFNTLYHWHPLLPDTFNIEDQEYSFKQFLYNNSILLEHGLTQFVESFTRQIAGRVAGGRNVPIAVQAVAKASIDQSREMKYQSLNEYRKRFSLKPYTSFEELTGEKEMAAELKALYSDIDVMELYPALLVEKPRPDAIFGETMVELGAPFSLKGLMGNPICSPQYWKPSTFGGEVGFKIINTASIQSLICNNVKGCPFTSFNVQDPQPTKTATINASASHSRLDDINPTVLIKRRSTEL

[3] = molecular target: T3, Prostaglandin G/H synthase 1 (Homo sapiens, UniProt P23219); experiment: Inhibition of COX-1 in human OVCAR3 cells assessed as [14C] arachidonic acid remaining using [14C] arachidonic acid as substrate preincubated for 30 mins followed by substrate addition measured after 30 mins; type: cell-based, OVCAR-3
T3 sequence (P23219 whole entry): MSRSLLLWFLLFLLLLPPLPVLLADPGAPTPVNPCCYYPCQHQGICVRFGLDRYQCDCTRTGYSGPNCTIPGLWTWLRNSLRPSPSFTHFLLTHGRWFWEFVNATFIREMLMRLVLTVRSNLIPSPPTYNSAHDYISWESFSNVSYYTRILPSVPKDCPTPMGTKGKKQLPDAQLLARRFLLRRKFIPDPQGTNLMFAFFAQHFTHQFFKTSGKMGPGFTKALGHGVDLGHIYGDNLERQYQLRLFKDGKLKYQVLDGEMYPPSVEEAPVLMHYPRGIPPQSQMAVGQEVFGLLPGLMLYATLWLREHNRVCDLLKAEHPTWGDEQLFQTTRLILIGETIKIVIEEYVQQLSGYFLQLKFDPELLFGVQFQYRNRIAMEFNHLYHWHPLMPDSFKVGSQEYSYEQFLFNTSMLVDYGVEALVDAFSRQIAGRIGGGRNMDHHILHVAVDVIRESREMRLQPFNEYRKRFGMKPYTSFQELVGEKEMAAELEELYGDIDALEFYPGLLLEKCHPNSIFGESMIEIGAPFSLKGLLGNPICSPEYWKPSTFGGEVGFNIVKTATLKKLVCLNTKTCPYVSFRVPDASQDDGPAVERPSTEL
Outline: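 Intact OVCAR-3 cells treated 30 min with vehicle or compound across several concentrations, then given [1-¹⁴C]arachidonic acid for another 30 min. Medium aliquots were quenched, extracted, run on TLC and scanned for substrate remaining. IC50 taken from the concentration series.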

[4] = molecular target: T3, Prostaglandin G/H synthase 1; experiment: Binding affinity to COX-1 in human OVCAR3 cells assessed as protein labeling pretreated with indomethacin for 30 mins followed by compound treatment for 30 mins and subsequent compound washout followed by cultured in serum media measured after 45 mins by fluorescence microscope based optical imaging analysis; type: cell-based; details: OVCAR-3
Outline: (§2)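 OVCAR-3 cells pretreated 30 min with vehicle or indomethacin, then exposed to probe 30 min, washed briefly and cultured 45 min in serum-containing medium. Intracellular fluorescence then imaged under a fluorescence microscope.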

[5] = molecular target: T3, Prostaglandin G/H synthase 1; experiment: Binding affinity to COX-1 in human OVCAR3 cells assessed as protein labeling treated for 30 mins and subsequent compound washout followed by cultured in serum media measured after 45 mins by fluorescence microscope based optical imaging analysis; type: cell-based; details: OVCAR-3; outline: as §2
[6] = Drug uptake in NU-Fox1nu nude mouse xenografted with COX-1 expressing human OVCAR3 cells at 1 mg/kg, ip and measured before 2 hrs post-drug administration by IVIS spectrum in vivo fluorescence imaging analysis; type: ADME, organism-based
Outline: (§3)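 Female athymic nude mice carried subcutaneous OVCAR-3 xenografts on the left hind flank, grown to about 750–1000 mm³. Probe given i.p. at 1 mg/kg in DMSO. Mice lightly anesthetized and imaged on an IVIS system at 15 min, 30 min, 1, 2, 3 and 4 h post-injection.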

[7] = Drug uptake in NU-Fox1nu nude mouse xenografted with COX-1 expressing human OVCAR3 cells at 1 mg/kg, ip and measured after 3 to 4 hrs post-drug administration by IVIS spectrum in vivo fluorescence imaging analysis; type: ADME, organism-based; details: time 3-4 hrs; outline: as §3
[8] = Drug uptake in tumor of NU-Fox1nu nude mouse xenografted with COX-1 expressing human OVCAR3 cells at 1 mg/kg, ip by IVIS spectrum ex vivo fluorescence imaging analysis; type: ADME, organism-based, Neoplasm
Outline: (§4)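 OVCAR-3 xenograft-bearing female nude mice (tumors 750–1000 mm³) were dosed with probe at 1 mg/kg i.p. in DMSO. After in vivo imaging, tumor, muscle, kidney and liver were collected and imaged ex vivo.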

[9] = Drug uptake in kidney of NU-Fox1nu nude mouse xenografted with COX-1 expressing human OVCAR3 cells at 1 mg/kg, ip by IVIS spectrum ex vivo fluorescence imaging analysis; type: ADME, organism-based; outline: as §4
[10] = Drug uptake in liver of NU-Fox1nu nude mouse xenografted with COX-1 expressing human OVCAR3 cells at 1 mg/kg, ip by IVIS spectrum ex vivo fluorescence imaging analysis; type: ADME, organism-based; outline: as §4
[11] = Drug uptake in leg muscle of NU-Fox1nu nude mouse xenografted with COX-1 expressing human OVCAR3 cells at 1 mg/kg, ip by IVIS spectrum ex vivo fluorescence imaging analysis; type: ADME, organism-based; outline: as §4
[12] = Drug uptake in NU-Fox1nu nude mouse allografted with mouse ID8-NGL cells at 2 mg/kg, ip measured after 3 to 4 hrs post-drug administration by IVIS spectrum in vivo fluorescence imaging analysis; type: ADME, organism-based; details: time 3-4 hrs
Outline: (§5)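 Female athymic nude mice bearing ID8-NGL flank allografts (left hind flank, grown to 750–1000 mm³; n = 6). Probe given i.p. at 2 mg/kg in DMSO. Imaged under light anesthesia on an IVIS system 3 to 4 h post-injection.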

[13] = Drug uptake in tumor of NU-Fox1nu nude mouse allografted with mouse ID8-NGL cells at 2 mg/kg, ip measured after 3 to 4 hrs post-drug administration by IVIS spectrum in vivo fluorescence imaging analysis relative to control; type: ADME, organism-based, Neoplasm; details: time 3-4 hrs; outline: as §5
[14] = Drug uptake in tumor of NU-Fox1nu nude mouse allografted with mouse ID8-NGL cells at 2 mg/kg, ip treated with 10 mg/kg indomethacin 1hr prior to compound treatment followed by compound administration measured after 3 to 4 hrs post-drug administration by IVIS spectrum fluorescence imaging analysis; type: ADME, organism-based, Neoplasm; details: in vivo, time 3-4 hrs
Outline: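 ID8-NGL flank allografts (750–1000 mm³) in nude mice. Indomethacin 10 mg/kg i.p. in DMSO given 1 h before probe (2 mg/kg i.p. in DMSO). Tumors imaged 3 to 4 h after probe; region-of-interest light emission read at 3.5 h in relative fluorescence units.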

## COc1ccc(-n2nc(CCC(=O)NCCCCNC(=O)c3ccc(C4=c5cc6c7c(c5Oc5c4cc4c8c5CCCN8CCC4)CCC[N+]=7CCC6)c(C(=O)[O-])c3)cc2-c2ccc(C)cc2)cc1
[1]
  IC50: 94 nM
[2]
  IC50: > 1000 nM
[3]
  IC50: 44 nM
[4]
  Activity: inactive
[5]
  Activity: Active
[6]
  Drug uptake: Not Active
[7]
  Drug uptake: Active
[8]
  Drug uptake: Active
[9]
  Drug uptake: Active
[10]
  Drug uptake: Active
[11]
  Drug uptake: Active
[12]
  Drug uptake: Active
[13]
  fold change (FC): 8
[14]
  Drug uptake: Not Active
